# T cruzi growth-1 = inhibitors of T. cruzi proliferation. T. cruzi beta-gal in NIH3T3, GalScreen luminescence, 90 h. inhibition, % at 8.34 µM. 5.9% of 77,000 active. AID 624255;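 active = mean inhibition above about 93%, with at least 55% of replicates each passing it, limit read from the data, passing the limit was not always enough; inconclusive = only one of those two conditions holds; inactive = neither condition holds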
# IDH1 mut inh = IDH1 R132H (human) inhibition; 0.18% of 70,000 active; inhibition, % at 10 µM; O75874; IDH1 R132H reductase, diaphorase/resazurin fluorescence, 60 min; AID 624101; in the data active = inhibition above about 34%; inconclusive = no clear call, values can overlap the other calls; inactive = below about 11%;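 note: 0% = DMSO and 100% = no enzyme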
# Target sequence (O75874 whole entry R132H): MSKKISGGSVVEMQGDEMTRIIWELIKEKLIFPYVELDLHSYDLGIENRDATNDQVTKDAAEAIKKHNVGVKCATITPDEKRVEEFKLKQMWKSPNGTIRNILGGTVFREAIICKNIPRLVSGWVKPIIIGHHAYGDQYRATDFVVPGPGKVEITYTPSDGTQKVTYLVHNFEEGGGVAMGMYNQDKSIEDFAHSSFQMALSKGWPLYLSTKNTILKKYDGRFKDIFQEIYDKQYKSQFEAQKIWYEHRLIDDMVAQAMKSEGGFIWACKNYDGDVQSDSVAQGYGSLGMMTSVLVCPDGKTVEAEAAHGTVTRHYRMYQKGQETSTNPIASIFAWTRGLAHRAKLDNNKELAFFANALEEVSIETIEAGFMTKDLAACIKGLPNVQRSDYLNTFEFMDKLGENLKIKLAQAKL
# KDM4C inh = inhibitors of human demethylase GASC-1 KDM4C | Q9H3R0 | GST-KDM4C 2-372, H3K9me3 peptide, LANCE TR-FRET | inhibition, % at 12.5 µM | 0.15% of 96,000 active | AID 720574;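 active = mean replicate inhibition above about 25%, with at least 55% of replicates also reaching it, limit read from the data, passing the limit was not always enough; inconclusive = only one of those two conditions met; inactive = neither condition met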
#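 System: N-terminal GST-fused human GASC-1 (KDM4C) fragment, residues 2-372; amount: enzyme final amount 10 nM; incubation: reaction 30 min RT, detection step 1 h RT; medium: HEPES buffer, pH 7.5, plus ascorbate; technique: LANCE TR-FRET, Eu antibody, ULight-streptavidin, EDTA, ex 340 nm, em 618/671 nm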
# T cruzi growth-2 = blocks T. cruzi growth in NIH3T3 host cells; shares compounds with T cruzi growth-1; T. cruzi beta-gal in NIH3T3, GalScreen luminescence, 90 h; inhibition, % at 8.35 µM; 72% of 5,600 active;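 active = mean replicate inhibition above about 95% and at least 55% of replicates individually reaching it, limit read from the data; inconclusive = only one of the two criteria is met; inactive = neither criterion is met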
# T cruzi growth-3 = blocks T. cruzi growth in NIH3T3 host cells; shares compounds with T cruzi growth-1; T. cruzi beta-gal in NIH3T3, GalScreen luminescence, 90 h; inhibition, % at 2.09 µM; 21% of 5,600 active; AID 651740;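 active = mean inhibition above about 95%, with at least 55% of replicates also reaching it, limit read from the data; inconclusive = meets just one of the two conditions; inactive = meets neither condition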;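 note: plate controls were neutral control median for no effect and positive control median for full effect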
# 3T3 cytotox = NIH/3T3 (mouse) viability loss. cytotoxicity (signal decrease), % at 8.35 µM. shares compounds with T cruzi growth-1. NIH/3T3 viability, CellTiter-Glo ATP luminescence, 90 h. 14% of 5,600 active. AID 651742;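 active = mean signal decrease across replicates above about 35% based on untreated-well scatter, with enough replicates individually passing, limit read from the data; inconclusive = no rule stated though some were filed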;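 note: 0% = median of neutral control wells and 100% = median of positive control wells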
# NIH3T3 tox 2 = NIH/3T3 (mouse) viability loss | shares compounds with T cruzi growth-1 | NIH/3T3 viability, CellTiter-Glo ATP luminescence, 90 h | inhibition, % at 24.9 µM | 56% of 5,600 active;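 active = mean loss of cell viability signal at or above a set limit, and enough replicates individually reaching it; inconclusive = meets only the mean limit or only the replicate share; inactive = meets neither condition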;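 note: 0% = median of neutral control wells and 100% = median of positive control wells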
# An asterisk follows results filed as active; ? = inconclusive; nt = no result shown; ! = not active in a repeat. The entries come from a sample that favours hits as a whole.
SMILES,T cruzi growth-1,IDH1 mut inh,KDM4C inh,T cruzi growth-2,T cruzi growth-3,3T3 cytotox,NIH3T3 tox 2
CC(C)CC#Cc1ccc2c(c1)O[C@H](CN(C)C(=O)c1ccccc1F)[C@@H](C)CN([C@@H](C)CO)S2(=O)=O,103*,0,-2,103*,?,13,105*
CCCCCCC(=O)OC1OC(CO)C(O)C2OCC(C(=O)O)COC12 (centres undefined),nt,0,nt,nt,nt,nt,nt
CC(C)C#Cc1ccc2c(c1)O[C@@H](CN(C)C(=O)c1ccncc1)[C@@H](C)CN([C@@H](C)CO)S2(=O)=O,102*,nt,-2,100*,?,23,45*
CCCC#Cc1ccc([C@@H]2[C@@H](CO)N3CCCCN(S(C)(=O)=O)C[C@H]23)cc1,11,nt,0,nt,nt,nt,nt
C[C@H](CO)N1C[C@H](C)[C@H](CN(C)C(=O)Nc2ccc(C(F)(F)F)cc2)OCCCC[C@H](C)Oc2ccc(NS(C)(=O)=O)cc2C1=O,108*,1,-1,107*,70,-7,5
COc1ccc(C#Cc2ccc([C@@H]3[C@H]4CN(C(=O)Nc5ccc(F)cc5)CCCCN4[C@H]3CO)cc2)cc1,1,nt,-2,nt,nt,nt,nt
COc1cc2c(cc1NC(=O)COc1cccc(C)c1C)oc1ccccc12,nt,0,nt,nt,nt,nt,nt
COc1ccc(S(=O)(=O)N(C)C[C@H]2OCc3ccccc3-c3c(n(C)c4ccccc34)C(=O)N([C@@H](C)CO)C[C@@H]2C)cc1,60,nt,-3,nt,nt,nt,nt
C[C@@H]1CN([C@@H](C)CO)C(=O)c2cc(C#Cc3ccccc3F)cnc2O[C@H]1CN(C)S(=O)(=O)c1ccccc1F,108*,0,-6,115*,105*,19,68*
O=C(C1CCOCC1)N1CC[C@@H]2[C@@H](CO)Nc3ccc(Br)cc3[C@@H]21,71,nt,7,nt,nt,nt,nt
C[C@@H]1CN([C@@H](C)CO)C(=O)c2cc(NC(=O)NC3CCCCC3)ccc2O[C@@H](C)CCCCO[C@H]1CN(C)C(=O)Nc1cccc2ccccc12,53,nt,-1,nt,nt,nt,nt
Cc1ccc(S(=O)(=O)Nc2ccc3c(c2)C(=O)N([C@H](C)CO)C[C@@H](C)[C@H](CN(C)S(=O)(=O)c2ccccc2)OCCCC[C@@H](C)O3)cc1,107*,nt,-3,106*,88,22,-3
CCS(=O)(=O)N1CCCCN2[C@H](C1)[C@H](c1ccc(-c3cccc(C#N)c3)cc1)[C@@H]2CO,107*,nt,0,25,-15,11,20
CCn1c(SCC(=O)Nc2ccccc2OC)nnc1-c1c[nH]c2ccccc12,nt,0,nt,nt,nt,nt,nt
CN1c2ccc(-c3ccc(F)cc3)cc2[C@H]2[C@H](CCN2C(=O)Cc2ccccn2)[C@H]1CO,5,nt,0,nt,nt,nt,nt
Cc1cccc(S(=O)(=O)N2C[C@H]3[C@@H](c4ccccc42)[C@@H](CO)N3CC2CCCC2)c1,99*,nt,-1,104*,93,24,103*
OC[C@H]1[C@@H](c2ccc(C#CC3(O)CCCC3)cc2)[C@H]2CN(Cc3ccncc3)CCCCN21,5,nt,1,nt,nt,nt,nt
O=C(Nc1ccc(F)cc1)N[C@H]1CC[C@@H](CCn2cc(-c3ccccc3F)nn2)O[C@@H]1CO,nt,0,3,nt,nt,nt,nt
C[C@H]1CN([C@@H](C)CO)C(=O)c2cc(/C=C/c3ccccc3)cnc2O[C@H]1CN(C)Cc1ccccc1,62,0,-3,nt,nt,nt,nt
C[C@@H]1CN([C@@H](C)CO)C(=O)c2cc(NS(=O)(=O)c3ccccc3)ccc2O[C@@H](C)CCCCO[C@H]1CN(C)S(=O)(=O)c1ccccc1,31,nt,0,nt,nt,nt,nt
COc1cccc(S(=O)(=O)N2CCCCN3[C@H](CO)[C@H](c4ccc(C#CC(C)C)cc4)[C@@H]3C2)c1,88,nt,-1,nt,nt,nt,nt
C[C@H]1CN([C@@H](C)CO)S(=O)(=O)c2ccc(C#Cc3ccccc3)cc2O[C@@H]1CN(C)S(=O)(=O)c1cn(C)cn1,?,-3,-4,112*,54,41*,36*
C[C@H]1CN([C@@H](C)CO)C(=O)Cc2cc(NS(=O)(=O)c3ccc(Cl)cc3)ccc2O[C@@H]1CN(C)Cc1ccc(-c2ccccc2)cc1,99*,nt,3,105*,53,6,107*
C[C@@H]1CN([C@H](C)CO)C(=O)Cc2cc(NC(=O)Cc3cn(C)c4ccccc34)ccc2O[C@H]1CN(C)Cc1ccc(C(F)(F)F)cc1,100*,-2,-3,105*,63,?,71*
COc1ccc(NC(=O)CSc2nnc(C)n2-c2ccc(C)c(C)c2)cc1,nt,0,nt,nt,nt,nt,nt
SMILES,T cruzi growth-1,IDH1 mut inh,KDM4C inh,T cruzi growth-2,T cruzi growth-3,3T3 cytotox,NIH3T3 tox 2
CCCN1[C@@H]2c3cccc(=O)n3C[C@@H]2[C@@H](CO)[C@@H]1C(=O)N[C@@H](C)c1ccccc1,nt,nt,19,nt,nt,nt,nt
C[C@H]1CN([C@@H](C)CO)S(=O)(=O)c2ccc(C#Cc3ccc(F)cc3)cc2O[C@H]1CN(C)C(=O)c1ccccn1,?,nt,1,108*,33,34,13
O=C(C[C@@H]1CC[C@H]2[C@@H](COC[C@H](O)CN2Cc2cccc(F)c2)O1)NCC1CCCCC1,-36,nt,1,nt,nt,nt,nt
O=C(Nc1cc(F)ccc1F)N1CCCCN2[C@H](C1)[C@@H](c1ccc(-c3ccncc3)cc1)[C@@H]2CO,94,nt,0,nt,nt,nt,nt
C=CCNc1oc(CC(C)C)nc1C#N,nt,-2,nt,nt,nt,nt,nt
C[C@@H]1CN([C@H](C)CO)S(=O)(=O)c2ccc(C3=CCCCC3)cc2O[C@@H]1CN(C)CC1CC1,67,0,-1,nt,nt,nt,nt
O=C(Nc1ccccc1)N1CCCCN2[C@H](CO)[C@@H](c3ccc(-c4ccccc4)cc3)[C@@H]2C1,?,nt,-1,109*,94,-8,104*
C[C@@H]1CN([C@H](C)CO)C(=O)c2cc(NS(=O)(=O)c3ccc(Cl)cc3)ccc2O[C@@H](C)CCCCO[C@H]1CN(C)Cc1ccc2c(c1)OCO2,106*!,nt,-2,97*,107*,20,104*
Cc1cccc(S(=O)(=O)N2C[C@@H]3[C@H](c4ccccc42)[C@@H](CO)N3CC2CCCC2)c1,61,nt,3,nt,nt,nt,nt
COCCNC(=O)C[C@H]1C[C@@H]2c3cc(NC(=O)c4ccc5c(c4)OCO5)ccc3O[C@@H]2[C@@H](CO)O1,nt,-3,1,nt,nt,nt,nt
O=C(CSc1nnc(-c2ccccc2)n1-c1ccccc1)Nc1cccc(F)c1,nt,0,nt,nt,nt,nt,nt
CC(C)(O)C#Cc1ccc([C@H]2[C@@H](CO)N3CCCCN(C(=O)c4cccc(F)c4)C[C@H]23)cc1,110*,nt,0,36,-22,-1,5
CN(CC(=O)Nc1ccccc1[N+](=O)[O-])S(=O)(=O)c1ccc(Cl)cc1,nt,0,nt,nt,nt,nt,nt

# From PubChem
